Assay results taken from the RNAGym collection of RNA variant scans (doi:10.1126/science.aae0568).
Variants at the floor of the assay were thinned out.

B1: tRNA (parent)
chain: GUUCCGUUGGCGUAAUGGUAACGCGUCUCCCUCCUAAGGAGAAGACUGCGGGUUCGAGUCCCGUACGGAACG

Variants of: B1
Test: yeast fitness relative to wild type (ratio to wild type); higher = fitter; tRNA-Arg(CCU), competitive growth, 37 C, YPD
In short: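 A pool of Saccharomyces cerevisiae strains, each with a tRNA-Arg(CCU) gene variant at the native genomic locus, was competed in YPD at 37°C for 24 hours across six parallel replicates. The variants had been chemically synthesised at a 3% per-site mutation rate over 69 sites, and gene amplicons before and after competition were read by 100-nucleotide paired-end sequencing. Darwinian fitness relative to wild type rested on changes in genotype frequencies. Genotypes required ≥ 100 starting reads, and estimates < 0.5 were set to 0.5.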

Variant	yeast fitness
GUUCAGUUGGCGUAAUGGUAACGCGUCUCCCUCCUAAGGAGAAGACUGCGGGGUCGAGUACCGUACGGAACG [C5A U53G C60A]	≤ 0.5
GUUCGGUUGGCGUCAUGGUAACGCGUCUACGUCCUAAGGAGAAGACUGCGGGUACGAGUCCCGUACGGAUCG [C5G A14C C29A C31G U54A A70U]	0.545
GUUCGGUUGGCGUAUUGGUAACGCGUCUCCCUCCUAAGGAGAAGACUGCAGGUUCGAGUCCCGUACGGUACG [C5G A15U G50A A69U]	≤ 0.5
GUUCGGUUGGCGUUAUGAUAUCGCGUCUCCCUCCUAAGGAGGAGACUGCGGGUUCGAGUCCCGUACGAAACG [C5G A14U G18A A21U A42G G68A]	0.522
GUUCGGUUGGCGUUAUGAUAUCGCGUCUCCCUCCUAAGGAGCAGACUCCGGGUUCGAGUCCCGUACGGAACG [C5G A14U G18A A21U A42C G48C]	≤ 0.5
GUUCAGUUGGCGUAAUGGUAACGCGUCUCCCUCCUAAGGAGAAGACUGCGGGUUCGAGACCCGUAAGGAACG [C5A U59A C66A]	≤ 0.5
GUUCGGUUGGCGUCAUGGUGACGCGUCUACGUCCUAAGGAGAAGACUGCGGGUACGAGUCCCGUACGGAACG [C5G A14C A20G C29A C31G U54A]	≤ 0.5
GUUCAGUUGGCGUAAUGGUAACGCGUCUCCCUCCGAAGGAGAAGACCGCGGGUUCGAGUCGCGUACGGAACG [C5A U35G U47C C61G]	≤ 0.5
GUUCGGUUGGCGUAUUGGUAACGCGUCUCCCUCCUAAGGAGAAGACUGUGGGUUCGUGUCACGUACGGAACG [C5G A15U C49U A57U C61A]	0.663
GUUCAGUUGGCGUAAUGGUAACGCGUCUCCCUCCCAAGGAGAAGACUGCGGGUUCGAGUCCCGUAUGGAACG [C5A U35C C66U]	0.579
GUUCAGUUGGCGUAAUGGUAACGCGUCUCCCUCCGAAGGAGAAGACUGCGGGUUCGAGUGCCGUACGGAACG [C5A U35G C60G]	≤ 0.5
GUUCAGUUGGCGUAAUGGUAACGCGUCUCCCUCCUAAGGAGAAGACCGCGGGUUCGAGUCCCGUACGGAACG [C5A U47C]	0.85
GUUCGGUUGGCGUUAUGGUAACGCGUCUCCCUCCUCAGGAGAAGACUGCGGGUUCGAGUCGAGUACGGCACG [C5G A14U A36C C61G C62A A69C]	≤ 0.5
GUUCAGUUGGCGUAAUGGUAACGCGUCUCCCUCCCAAGGAGAAGACUGCGGGUUCGAGUCCCGUACGGAACG [C5A U35C]	0.869
GUUCGGUUGGCGUCAUGAUAACGCGUCUCCCUCCUAAGGAGAGGCUUGCGGGUUCGGGUCCCGUACGGAACG [C5G A14C G18A A43G A45C C46U A57G]	≤ 0.5
GUUCGGUUGGCGUCAUGGUAACCCGUCUCCCUCCUAAAGAGAAGACUGCGGGUUCGACUCCCAUACGGAGCG [C5G A14C G23C G38A G58C G63A A70G]	≤ 0.5
GUUCGGUUGGCGUUAUGGUAACGGGUCUCCCUCCUAAGGAGAAGACUGCGGGUUCGAGUCCCGUACGGAUCG [C5G A14U C24G A70U]	≤ 0.5
GUUCAGUUGGCGUAAUGGUAACGCGUCUCCCUCCUAAGGAGAAGACUGCGGGUACGAGUCCCGUACGGAACG [C5A U54A]	0.699
GUUCGGUUGGCGUUAUGGUAACGCGUCUCACUCCUAAGGAGAAGACUGCGGGUUCGAGUCCAGUACGGAACG [C5G A14U C30A C62A]	≤ 0.5

Variant	yeast fitness
GUUCGGUUGGCGUGAUGGUAACGCGUCUCCCUCCUAAGGAGAAGACUGCGGGUUCGAGUCCCGUACGGAACG [C5G A14G]	0.999
GUUCGGUUGGCGUGAUGGUAACGCGUCUCCCUCCUUAGGAGAAGACUGCGGGUUCGAGUCCCGUACGGAACG [C5G A14G A36U]	0.647
GUUCGGUUGGCGUAGUGGUAACGGGUCUCCCUCCUAAGGAGAAGACUGCGGGUUCGAGUACCGUACGGAACG [C5G A15G C24G C60A]	≤ 0.5
GUUCGGUUGGCGUACUGGUAUCGUGUCUCCCUCCUAAGGAGAAGACUGCGGGUUCGGGUCCCGUACUGAACG [C5G A15C A21U C24U A57G G67U]	≤ 0.5
GUUCGGUUGGCGUCAUGGUAACGCAUCUCCCCCCUAAGGACAAGACUGCAGGUUCGAGUCGCGUACGGAACG [C5G A14C G25A U32C G41C G50A C61G]	≤ 0.5
GUUCGGUUGGCGUGAUGGUAUCGCGUCUCCCUCCUAAGGAGAAGACUGCGGGUUCGUGUCCCGUACGGAACG [C5G A14G A21U A57U]	≤ 0.5
GUUCGGUUGGCGUCAUGGUAACGCGUCUUCCUGCUAAGGAGAAGACUGCGGGUUCGAGUCCCGUACGGAACG [C5G A14C C29U C33G]	≤ 0.5
GUUCAGUUGGCGUAAUGGUAACGCGUCUCCCUCCUAAGGAGAAGACUGCGGGUUCGAGUCCCGCACGGAACG [C5A U64C]	0.96
GUUCAGUUGGCGUAAUGGUAACGCGUCUCCCUCCUAAGGAGAAGACUGCGGGUUCGAGUCCCGAACGGAACG [C5A U64A]	0.766
GUUCAGUUGGCGUAAUGGUAACGCGUCUCCCUCCGAAGGAGAAGACUGCGGGUUCGAGUUCGGUACGGAGCG [C5A U35G C60U C62G A70G]	≤ 0.5
GUUCGGUUGGCGUAGUGGUAGCGCCUCUCCCUUCUAAGGAGAAGACUGCGGGUUCGAGUCCCGUACGGAACG [C5G A15G A21G G25C C33U]	≤ 0.5
GUUCGGUUGGCGUAUUGGUAACGCGUCUCCCUCCUAAGGAGAAGAUUGCGGGUUCGAGUCCCGUACGGAGCG [C5G A15U C46U A70G]	≤ 0.5
GUUCGGUUGGCGUCAUGGUAACGCGUCUACGUCCUAAGGAGAAGACUGCGGGUUCGAGUCCCGUCCGGAACG [C5G A14C C29A C31G A65C]	≤ 0.5
GUUCGGUUGGCGUCAUGAUAACGCGUCUCCCUCCUAAGGAGAGGCUUGCGGGUUCGAGUCCCGUACGGAACG [C5G A14C G18A A43G A45C C46U]	0.579
GUUCGGUUGGCGUCAUGGUAACGCGUCUCCGUCCUAAGGAGAAGACUGCGGGUUCAAGUCCCGUACGGAUCG [C5G A14C C31G G56A A70U]	≤ 0.5
GUUCGGUUGGCGUAUUGGUAACGCGUCUCCCUCCUAAGGAGAAGACUGCGGGUUCGAGUCUCGUACGGAACG [C5G A15U C61U]	≤ 0.5
GUUCGGUUGGCGUAUUGGUAACGCGUCUCCCUCCAAAGGAGAAGACUGCAGGUGCGAGUCCCGUACGGAACG [C5G A15U U35A G50A U54G]	≤ 0.5
GUUCGGUUGGCGUGAUAGUAACGCGUCUCCCCCCUAAGGAGAAGACUGCGGGUUCCAGUGCCGUACGGAACG [C5G A14G G17A U32C G56C C60G]	0.554
GUUCAGUUGGCGUAAUGGUAACGCGUCUCCCUCCGAAGGAGCAGACUGCGGGUUCGAGUCCCGUACGGCACG [C5A U35G A42C A69C]	0.588
